≈ marks a conversion by molar mass, not a printed value.
Tests used:
Streptococcus pneumoniae [1] = assay: Antibacterial activity against erythromycin-susceptible Streptococcus pneumoniae ATCC 49619 by broth microdilution method; type: functional
Outline: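 MIC read by broth microdilution following CLSI guidelines for S. pneumoniae; clarithromycin run alongside as comparator in all assays.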

Streptococcus pneumoniae [2] = assay: Antibacterial activity against MLSB-resistant Streptococcus pneumoniae 205 by broth microdilution method; type: functional
Outline: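 MIC measured by broth microdilution following CLSI guidelines for S. pneumoniae; erythromycin-susceptible and erythromycin-resistant pneumococcal strains tested, with clarithromycin as comparator in every run.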

Question: How did the MIC (Streptococcus pneumoniae [1]) turn out when `CO[C@]1(C)C[C@@H](C)C(=O)[C@H](C)CN(C)CCOC(=O)[C@H](C)[C@@H](O[C@H]2C[C@@](C)(OC)[C@@H](O)[C@H](C)O2)[C@H](C)[C@H]1O[C@@H]1O[C@H](C)C[C@H](N(C)C)[C@H]1O` was run?
Answer: Its MIC is 32 µg/mL (≈ 45.5 µM).

Question: And the MIC (Streptococcus pneumoniae [2])?
Answer: The MIC was greater than 128 µg/mL.

Question: How did the MIC (Streptococcus pneumoniae [1]) turn out when `CO[C@]1(C)C[C@H](O[C@H]2[C@H](C)[C@@H](O[C@@H]3O[C@H](C)C[C@H](N(C)C)[C@H]3O)[C@](C)(O)C[C@@H](C)[C@H](N)[C@H](C)CN(C)CCOC(=O)[C@@H]2C)O[C@@H](C)[C@@H]1O` was run?
Answer: The MIC was 2 µg/mL (≈ 2.9 µM).

Question: What about the MIC (Streptococcus pneumoniae [2]) of the same compound?
Answer: Its MIC is greater than 128 µg/mL.

Question: `CO[C@]1(C)C[C@H](O[C@H]2[C@H](C)[C@@H](O[C@@H]3O[C@H](C)C[C@H](N(C)C)[C@H]3O)[C@](C)(O)C[C@@H](C)[C@H](N)[C@H](C)CN(C)C[C@H](COCc3ccccc3)OC(=O)[C@@H]2C)O[C@@H](C)[C@@H]1O` was tested. Which MIC (Streptococcus pneumoniae [1]) did it give?
Answer: The MIC was 0.12 µg/mL (≈ 0.148 µM).

Question: And the MIC (Streptococcus pneumoniae [2])?
Answer: Its MIC is greater than 128 µg/mL.

Question: For `CO[C@]1(C)C[C@@H](C)[C@H](O)[C@H](C)CN(C)[C@@H](CN)COC(=O)[C@H](C)[C@@H](O[C@H]2C[C@@](C)(OC)[C@@H](O)[C@H](C)O2)[C@H](C)[C@H]1O[C@@H]1O[C@H](C)C[C@H](N(C)C)[C@H]1O`, which MIC (Streptococcus pneumoniae [1]) is on record?
Answer: Its MIC is 64 µg/mL (≈ 87.2 µM).

Question: What about the MIC (Streptococcus pneumoniae [2]) of the same compound?
Answer: Its MIC is greater than 128 µg/mL.

Question: For `CCN(CC)C[C@H]1COC(=O)[C@H](C)[C@@H](O[C@H]2C[C@@](C)(OC)[C@@H](O)[C@H](C)O2)[C@H](C)[C@@H](O[C@@H]2O[C@H](C)C[C@H](N(C)C)[C@H]2O)[C@](C)(OC)C[C@@H](C)[C@H](O)[C@H](C)CN1C`, which MIC (Streptococcus pneumoniae [1]) is on record?
Answer: Its MIC is 128 µg/mL (≈ 162 µM).

Question: And the MIC (Streptococcus pneumoniae [2])?
Answer: The MIC was greater than 128 µg/mL.

Question: For `CCN(CCNC(=O)O[C@H]1[C@H](C)O[C@@H](O[C@H]2[C@H](C)[C@@H](O[C@@H]3O[C@H](C)C[C@H](N(C)C)[C@H]3O)[C@](C)(O)C[C@@H](C)[C@H](N)[C@H](C)CN(C)CCOC(=O)[C@@H]2C)C[C@@]1(C)OC)[C@@H](C)c1ccccc1OC`, which MIC (Streptococcus pneumoniae [1]) is on record?
Answer: Its MIC is 0.12 µg/mL (≈ 0.128 µM).

Question: And the MIC (Streptococcus pneumoniae [2])?
Answer: The MIC was 0.5 µg/mL (≈ 0.533 µM).

Question: With `CO[C@]1(C)C[C@@H](C)[C@H](O)[C@H](C)CN(C)[C@H](COCc2ccccc2)COC(=O)[C@H](C)[C@@H](O[C@H]2C[C@@](C)(OC)[C@@H](O)[C@H](C)O2)[C@H](C)[C@H]1O[C@@H]1O[C@H](C)C[C@H](N(C)C)[C@H]1O` as the compound, how does the MIC (Streptococcus pneumoniae [1]) read?
Answer: The MIC was 4 µg/mL (≈ 4.85 µM).

Question: And the MIC (Streptococcus pneumoniae [2])?
Answer: Its MIC is 64 µg/mL (≈ 77.6 µM).

Question: With `CCN(CCNC(=O)O[C@H]1[C@H](C)O[C@@H](O[C@H]2[C@H](C)[C@@H](O[C@@H]3O[C@H](C)C[C@H](N(C)C)[C@H]3O)[C@](C)(O)C[C@@H](C)[C@H](N)[C@H](C)CN(C)C[C@H](COCc3ccccc3)OC(=O)[C@@H]2C)C[C@@]1(C)OC)[C@@H](C)c1ccccc1OC` as the compound, how does the MIC (Streptococcus pneumoniae [1]) read?
Answer: Its MIC is 0.12 µg/mL (≈ 0.113 µM).

Question: What about the MIC (Streptococcus pneumoniae [2]) of the same compound?
Answer: Its MIC is 0.25 µg/mL (≈ 0.236 µM).

Question: `CO[C@]1(C)C[C@@H](C)[C@H](O)[C@H](C)CN(C)CCOC(=O)[C@H](C)[C@@H](O[C@H]2C[C@@](C)(OC)[C@@H](O)[C@H](C)O2)[C@H](C)[C@H]1O[C@@H]1O[C@H](C)C[C@H](N(C)C)[C@H]1O` was tested. Which MIC (Streptococcus pneumoniae [1]) did it give?
Answer: The MIC was 2 µg/mL (≈ 2.84 µM).

Question: And the MIC (Streptococcus pneumoniae [2])?
Answer: Its MIC is greater than 128 µg/mL.

Question: With `CO[C@]1(C)C[C@@H](C)[C@H](O)[C@H](C)CN(C)[C@@H](COCc2ccccc2)COC(=O)[C@H](C)[C@@H](O[C@H]2C[C@@](C)(OC)[C@@H](O)[C@H](C)O2)[C@H](C)[C@H]1O[C@@H]1O[C@H](C)C[C@H](N(C)C)[C@H]1O` as the compound, how does the MIC (Streptococcus pneumoniae [1]) read?
Answer: Its MIC is 1 µg/mL (≈ 1.21 µM).

Question: What about the MIC (Streptococcus pneumoniae [2]) of the same compound?
Answer: The MIC was 64 µg/mL (≈ 77.6 µM).

Question: For `CO[C@]1(C)C[C@@H](C)[C@H](O)[C@H](C)CN(C)C[C@@H](COCc2ccccc2)OC(=O)[C@H](C)[C@@H](O[C@H]2C[C@@](C)(OC)[C@@H](O)[C@H](C)O2)[C@H](C)[C@H]1O[C@@H]1O[C@H](C)C[C@H](N(C)C)[C@H]1O`, which MIC (Streptococcus pneumoniae [1]) is on record?
Answer: Its MIC is 1 µg/mL (≈ 1.21 µM).

Question: What about the MIC (Streptococcus pneumoniae [2]) of the same compound?
Answer: The MIC was 64 µg/mL (≈ 77.6 µM).

Question: Which MIC (Streptococcus pneumoniae [1]) does the source give for `CO[C@]1(C)C[C@@H](C)[C@H](O)[C@H](C)CN(C)C[C@H](COCc2ccccc2)OC(=O)[C@H](C)[C@@H](O[C@H]2C[C@@](C)(OC)[C@@H](O)[C@H](C)O2)[C@H](C)[C@H]1O[C@@H]1O[C@H](C)C[C@H](N(C)C)[C@H]1O` here?
Answer: Its MIC is 0.06 µg/mL (≈ 0.0727 µM).

Question: And the MIC (Streptococcus pneumoniae [2])?
Answer: The MIC was 128 µg/mL (≈ 155 µM).

Question: How did the MIC (Streptococcus pneumoniae [1]) turn out when `CO[C@]1(C)C[C@@H](C)[C@H](O)[C@H](C)CN(C)[C@@H](CCOCc2ccccc2)COC(=O)[C@H](C)[C@@H](O[C@H]2C[C@@](C)(OC)[C@@H](O)[C@H](C)O2)[C@H](C)[C@H]1O[C@@H]1O[C@H](C)C[C@H](N(C)C)[C@H]1O` was run?
Answer: Its MIC is 1 µg/mL (≈ 1.19 µM).

Question: What about the MIC (Streptococcus pneumoniae [2]) of the same compound?
Answer: The MIC was 64 µg/mL (≈ 76.3 µM).

Question: Which MIC (Streptococcus pneumoniae [1]) does the source give for `CO[C@]1(C)C[C@@H](C)[C@H](O)[C@H](C)CN(C)C[C@H](c2ccccc2)OC(=O)[C@H](C)[C@@H](O[C@H]2C[C@@](C)(OC)[C@@H](O)[C@H](C)O2)[C@H](C)[C@H]1O[C@@H]1O[C@H](C)C[C@H](N(C)C)[C@H]1O` here?
Answer: The MIC was 0.5 µg/mL (≈ 0.64 µM).

Question: And the MIC (Streptococcus pneumoniae [2])?
Answer: Its MIC is greater than 128 µg/mL.

Question: `CO[C@]1(C)C[C@@H](C)[C@H](O)[C@H](C)CN(C)C[C@H](CCOCc2ccccc2)OC(=O)[C@H](C)[C@@H](O[C@H]2C[C@@](C)(OC)[C@@H](O)[C@H](C)O2)[C@H](C)[C@H]1O[C@@H]1O[C@H](C)C[C@H](N(C)C)[C@H]1O` was tested. Which MIC (Streptococcus pneumoniae [1]) did it give?
Answer: The MIC was 0.12 µg/mL (≈ 0.143 µM).

Question: And the MIC (Streptococcus pneumoniae [2])?
Answer: Its MIC is 128 µg/mL (≈ 153 µM).

Question: Which MIC (Streptococcus pneumoniae [1]) does the source give for `CO[C@]1(C)C[C@@H](C)[C@H](O)[C@H](C)CN(C)C[C@H](COc2ccccc2)OC(=O)[C@H](C)[C@@H](O[C@H]2C[C@@](C)(OC)[C@@H](O)[C@H](C)O2)[C@H](C)[C@H]1O[C@@H]1O[C@H](C)C[C@H](N(C)C)[C@H]1O` here?
Answer: The MIC was 0.25 µg/mL (≈ 0.308 µM).

Question: And the MIC (Streptococcus pneumoniae [2])?
Answer: Its MIC is 32 µg/mL (≈ 39.5 µM).

Question: What does the source list for `CO[C@]1(C)C[C@@H](C)[C@H](O)[C@H](C)CN(C)C[C@H](COc2ccccc2-c2ccccc2)OC(=O)[C@H](C)[C@@H](O[C@H]2C[C@@](C)(OC)[C@@H](O)[C@H](C)O2)[C@H](C)[C@H]1O[C@@H]1O[C@H](C)C[C@H](N(C)C)[C@H]1O`?
Answer: MIC (Streptococcus pneumoniae [1]): 0.5 µg/mL (≈ 0.564 µM); MIC (Streptococcus pneumoniae [2]): 16 µg/mL (≈ 18 µM)

Question: `CO[C@]1(C)C[C@@H](C)[C@H](O)[C@H](C)CN(C)C[C@H](COc2cccc(-c3ccccc3)c2)OC(=O)[C@H](C)[C@@H](O[C@H]2C[C@@](C)(OC)[C@@H](O)[C@H](C)O2)[C@H](C)[C@H]1O[C@@H]1O[C@H](C)C[C@H](N(C)C)[C@H]1O` was tested. Which MIC (Streptococcus pneumoniae [1]) did it give?
Answer: Its MIC is 1 µg/mL (≈ 1.13 µM).

Question: What about the MIC (Streptococcus pneumoniae [2]) of the same compound?
Answer: The MIC was 16 µg/mL (≈ 18 µM).

Question: What does the source list for `CO[C@]1(C)C[C@@H](C)[C@H](O)[C@H](C)CN(C)C[C@H](COc2ccc(-c3ccccc3)cc2)OC(=O)[C@H](C)[C@@H](O[C@H]2C[C@@](C)(OC)[C@@H](O)[C@H](C)O2)[C@H](C)[C@H]1O[C@@H]1O[C@H](C)C[C@H](N(C)C)[C@H]1O`?
Answer: MIC (Streptococcus pneumoniae [1]): 1 µg/mL (≈ 1.13 µM); MIC (Streptococcus pneumoniae [2]): 8 µg/mL (≈ 9.02 µM)

Question: Which MIC (Streptococcus pneumoniae [1]) does the source give for `CO[C@]1(C)C[C@@H](C)[C@H](O)[C@H](C)CN(C)C[C@H](COc2ccc(-c3cccnc3)cc2)OC(=O)[C@H](C)[C@@H](O[C@H]2C[C@@](C)(OC)[C@@H](O)[C@H](C)O2)[C@H](C)[C@H]1O[C@@H]1O[C@H](C)C[C@H](N(C)C)[C@H]1O` here?
Answer: Its MIC is 0.5 µg/mL (≈ 0.563 µM).

Question: What about the MIC (Streptococcus pneumoniae [2]) of the same compound?
Answer: Its MIC is 64 µg/mL (≈ 72.1 µM).

Question: `CO[C@]1(C)C[C@@H](C)[C@H](O)[C@H](C)CN(C)C[C@H](COc2ccc(-c3ccccn3)cc2)OC(=O)[C@H](C)[C@@H](O[C@H]2C[C@@](C)(OC)[C@@H](O)[C@H](C)O2)[C@H](C)[C@H]1O[C@@H]1O[C@H](C)C[C@H](N(C)C)[C@H]1O` was tested. Which MIC (Streptococcus pneumoniae [1]) did it give?
Answer: The MIC was 0.25 µg/mL (≈ 0.281 µM).

Question: What about the MIC (Streptococcus pneumoniae [2]) of the same compound?
Answer: The MIC was 16 µg/mL (≈ 18 µM).

Question: Which results are given for `CO[C@]1(C)C[C@@H](C)[C@H](O)[C@H](C)CN(C)CCOC(=O)C(C)C(=O)[C@H](C)[C@H]1O[C@@H]1O[C@H](C)C[C@H](N(C)C)[C@H]1O` (mixture of isomers)?
Answer: MIC (Streptococcus pneumoniae [1]): > 128 µg/mL; MIC (Streptococcus pneumoniae [2]): > 128 µg/mL

Question: For `CC[C@H]1OC(=O)[C@H](C)[C@@H](O[C@H]2C[C@@](C)(OC)[C@@H](O)[C@H](C)O2)[C@H](C)[C@@H](O[C@@H]2O[C@H](C)C[C@H](N(C)C)[C@H]2O)[C@](C)(OC)C[C@@H](C)C(=O)[C@H](C)[C@@H](O)[C@]1(C)O` [CLARITHROMYCIN], which MIC (Streptococcus pneumoniae [1]) is on record?
Answer: The MIC was 0.03 µg/mL (≈ 0.0401 µM).

Question: And the MIC (Streptococcus pneumoniae [2])?
Answer: Its MIC is greater than 128 µg/mL.

Question: How did the MIC (Streptococcus pneumoniae [1]) turn out when `CC[C@H]1OC(=O)[C@H](C)C(=O)[C@H](C)[C@@H](O[C@@H]2O[C@H](C)C[C@H](N(C)C)[C@H]2O)[C@](C)(OC)C[C@@H](C)C(=O)[C@H](C)[C@H]2N(CCCCn3cnc(-c4cccnc4)c3)C(=O)O[C@]12C` [TELITHROMYCIN] was run?
Answer: The MIC was 4 µg/mL (≈ 4.93 µM).

Question: And the MIC (Streptococcus pneumoniae [2])?
Answer: The MIC was greater than 128 µg/mL.
